Fewer inactive variants are shown than the library holds.
B1: tRNA (parent)
chain: GUUCCGUUGGCGUAAUGGUAACGCGUCUCCCUCCUAAGGAGAAGACUGCGGGUUCGAGUCCCGUACGGAACG

Variants of: B1
Assay: yeast fitness relative to wild type (ratio to wild type); higher = fitter; tRNA-Arg(CCU), competitive growth, 37 C, YPD
Outline: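 Genotype frequency changes were the basis for Darwinian fitness relative to wild type. The frequencies came from 100-nucleotide paired-end sequencing of gene amplicons from the start population and each end population of pooled yeast strains with tRNA-Arg(CCU) gene variants at the native locus. Competition ran in YPD at 37°C for 24 hours in six replicates, genotypes needed ≥ 100 starting reads, and estimates < 0.5 were set to 0.5.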

Variant	yeast fitness
GUUCCGUUGGCGUGAUGGUAACGCGUCUCCCUCCUAAAGCGAAGACUGCAGGUACGAGUCCCGUACGGAACG [A14G G38A A40C G50A U54A]	0.523
GUUCCGUUCGCGUAAUGGUAGCGCGUCUCCCUCCUAAGGAGAAGACUGCGGGUUCGAGUACCGUACGGAACG [G9C A21G C60A]	≤ 0.5
GUUCCGUUGGGGUUAUGGUAACGCGUCUCCCUCAUAAGGAGAAGACUGCGGGUUCGGGUCCCGUACGGAACG [C11G A14U C34A A57G]	0.642
GUUCCGUUUGCGUAAUGGUAACGCGUCUCCCUCCUAUGGAGAAGACUGCCGGUUCGAGUCCCGUAUGGAACG [G9U A37U G50C C66U]	≤ 0.5
GUUCCGUUGGCGUAAUGGUUGAGCGUCUCCCUCCUAAGGAGAAGACUGGGGGUUCGAGUCCCGUACGGAACG [A20U A21G C22A C49G]	≤ 0.5
GUUCCGUUGGCGUAAUGGUAACGCGUCUCCCUCCUAAGAAGAAGACUGCGGGAUCGAGUCCCGUACGGAGCG [G39A U53A A70G]	≤ 0.5
GUACCAUUGGCGUAAUGGUAACGCGUCUCCCUCCUAAGGAGAAGAUUGCGGGUUCGAGUCCCGUACGGAACG [U3A G6A C46U]	0.638
GUUCCGUUGGCGUAAUGGUAACGCGUCUCCCUCCUAGGGAGAAGACUGCGGGUUCGAGUCCAGUACGGAACG [A37G C62A]	0.582
GACCCAUUGGCGUAAUGGUAACGCGCCUCCCUCCUAAGGAGAAGACUGCGGGUUCAAGUCCCGUACGGAACG [U2A U3C G6A U26C G56A]	≤ 0.5
GUUCUGUUGCCGUAAUGGUAACGCGUGCCCCUCCUAAGCAGAAGAGUGCGGGUUCGAGUCCCGUGCGGAACG [C5U G10C C27G U28C G39C C46G A65G]	≤ 0.5
GUUCCGUUGCCGUAAUGGUAACGCGUCUCCCUCCUAACGAGAAGACUGCGGGUUCGAGUCCCGUACGGAACG [G10C G38C]	0.538
GUUCCGUUGGCGUAAUGGUAACGCGUCUCCCUCCUAAGGAGAAGCAUGCGGGUUCGAGUCCAGUACGGAACG [A45C C46A C62A]	0.603
GUUCCGUUGGCGUAAUGGUAACGCGUCUCCGUCCUAAGGAAAAGACUGCGGCUUCGAGUUCGGUAGGGAACG [C31G G41A G52C C60U C62G C66G]	0.539
GUUCCGUUGGCGUAAUGGUAACGCAUCUCCCUCCUAAGGACAAGACUGCGGGUUCGAAUCCCGUACGGAACG [G25A G41C G58A]	0.975
GUUCCGUUGGCGUAAUGGUAACGCGUCUCCCUCUUAAGGAGAAGACUGAGGGUUCCAGUCCAGUCCGGAACG [C34U C49A G56C C62A A65C]	0.519
GUUCCGUUGGCGUAAUGGUACCGCGACUCCCUCCUAAGGUGAAGACUGCGGGUUCGAGUCCCGUACGGAACG [A21C U26A A40U]	0.534
GUUCCGUUGGCGUAAUGGUAGCGCGUCUCCCUCCUAAGGAGAAGACUGCGGGUUCCAGUCCCGUGCGGAACG [A21G G56C A65G]	0.583
GUUCCGUUGGCGUAAUGGUAACGCGUCUCCCUCCUAAGGAGUAGACUGCAGGUUCGAGUGCCGUACGGAACG [A42U G50A C60G]	0.614
GUUCUGUUGGCGUAAUGCUAACGCGGCUCCCUCCUAAGGAGAAGACUGCGGGUUCGAGUCCCGUACGGAACG [C5U G18C U26G]	≤ 0.5

Variant	yeast fitness
GUUCCGCUGGCGUAAUGGUAACGCGUCUCCCUCCUAAGGAGAAGACUCCGGGUUCGAGUCCUGUACGGAACG [U7C G48C C62U]	0.548
GUUGCGUUGGCGUAAUGCUAACGCGUCUCCCUCCUAAGGAGAAGACUGCGGGUUCGCGUCCCGUACGGAACG [C4G G18C A57C]	≤ 0.5
GUUCCGUUGGAGUAAUGGUAACGCGUCUCCCUCCUAAGGAGAGGACUGCCGGUUCCAGUCCCGUACGGAACG [C11A A43G G50C G56C]	≤ 0.5
GUUCCGUUGGCGUAAUGGUAACGCGUCUCCCUCCUGAGGAGUAGACUGCGGGCUCGACUCCCGUACGGAACG [A36G A42U U53C G58C]	0.569
GUUCCGUUGGCGUAAUGGUAAUGCGUCUCCGUCCUAAGGAGAAGACUGCGAGUUCGAGUCCCGUACGGAACG [C22U C31G G51A]	0.563
GUUCCGUUGGCGUAAUGGUAACGCGUCUCCUUCGUAAGGAGAAGACUGCAGGUUCGAGUCCCGUACGGAACG [C31U C34G G50A]	≤ 0.5
GUUCCGUUGGCGUAAUGGUAACGCGUCUCCCUCUUAAGGAGUAGACUGCGGGUUCGAGUCCCGUAUGGAACG [C34U A42U C66U]	≤ 0.5
GUUCGGUUGGCGUAAUGGUAACGCGUCUCCCUCAUUAGGAGAAGACUGCGCGUUCAAGUCCCGUACGGAACG [C5G C34A A36U G51C G56A]	0.797
GUUCCGUUGGCGUAAUGGUAACGUGUCUCCCUCCUAAGGAGAAGAAUGCGGGUUCGAGUCCCGUGCGGAACG [C24U C46A A65G]	0.7
GUUCAGUUGGCAUAAUGGUAACGCGUCUCCCUCCUAAGGAGAAGACUACGGGUUCGAGUCUCGUACGGAACG [C5A G12A G48A C61U]	≤ 0.5
GUUCCGUUGGCGUAAUGGUUACGCGUCUCCCUCUUAAGGAGAAGACUGCGGGUUCGAGUCCCGUACGGAACG [A20U C34U]	0.652
GUUCCGUUGGUGUAAUGGUAACGCGUCUCCCUCCUUAGGAGACGACUGCGGGUUCGGGUCCCGUACGGAACG [C11U A36U A43C A57G]	1.1
GAUCCGAUGGCGUAAUGGUAACGCGUCUCCCUCCUAAGGAGAAGACUGCGGGUACGAGUCCCGUACGGAACG [U2A U7A U54A]	≤ 0.5
GUUCCGUUGGCGUAGUGGUAACGCGUCUCCCUCCAAAGGAGAAGACUGCGGGUUCGGGUCCGGUACGGAACG [A15G U35A A57G C62G]	≤ 0.5
GUUUCGUUGGCGUAAUGGUAACGCGUCUACCUCCUAAGGAGAAGACUGCGGCUCAGAGGCCCGUACGGAACG [C4U C29A G52C U54C C55A U59G]	≤ 0.5
GUUCCGUUGGCGUAAUGGUAACGCGUCUCCCUCCUAAGGGGAAGACUACGGGUUCGAGUCCCGUCCCGAACG [A40G G48A A65C G67C]	≤ 0.5
GUUACGUUGGCGUAAUGGUUACGCGUCUCCCUCCUAAGGAGAAGACUGCGGGUUCGAGUCCCGUACGGAACG [C4A A20U]	0.707
GCUCCGUUGGCGUAAUGGUAACGCGUCUCCCUCCUAAGGCGAAGACUGCGGGUUCGAGUCCCGUAAGGAACG [U2C A40C C66A]	≤ 0.5
